The values that follow come from ChEMBL document CHEMBL3856249 (J Med Chem, 2016).

The nature of data set [1]: Lipophilicity, log P of the compound. The data set is classed as physicochemical. The conditions noted are these: octanol/water.
The nature of data set [2]: Clearance in Sprague-Dawley rat at […], iv or 10 mg/kg, po. Particulars: in vivo. In kind it is ADME, organism-based.
Data set [3] is described as follows: AUC (0 to infinity) in Beagle dog at 1 mg/kg, iv or 5 mg/kg, po. The data set is classed as ADME, organism-based, Canis lupus familiaris. Particulars: in vivo. The procedure, abridged:
(§1)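 Male Beagle dogs, 1 mg/kg i.v. and 5 mg/kg p.o., vehicle 20% HP-β-CD + HCl solution at pH 4; values are individual animals (two dogs) or mean of three animals ± SD.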

Data set [4] in a line: Ratio of drug level in brain to plasma of Swiss mouse at 10 mg/kg, sc measured after 1 hr. The data set is classed as ADME, organism-based. The conditions noted are these: brain and plasma, read-out: BPR. The method in brief:
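Swiss mice, single 10 mg/kg s.c. dose in 20% HP-β-CD + HCl solution at pH 4; brain/plasma ratio taken 1 h post-dose.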

Data set [5] in a line: Oral bioavailability in Beagle dog at 5 mg/kg. Particulars: in vivo. The data set is classed as ADME, organism-based, Canis lupus familiaris. The procedure, abridged:
as §1

A short description of data set [6]: Half life in Beagle dog at 1 mg/kg, iv or 5 mg/kg, po. In kind it is ADME, organism-based, Canis lupus familiaris. The conditions noted are these: in vivo. The method in brief:
as §1

The nature of data set [7]: Tmax in Beagle dog at 1 mg/kg, iv or 5 mg/kg, po. Particulars: in vivo. In kind it is ADME, organism-based, Canis lupus familiaris. The procedure, abridged: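 Male Beagle dogs given 5 mg/kg orally and 1 mg/kg intravenously, formulated in 20% HP-β-CD + HCl solution at pH 4. Tmax reported as mean ± SD of three animals.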
The nature of data set [8]: Cmax in Beagle dog at 1 mg/kg, iv or 5 mg/kg, po. The data set is classed as ADME, organism-based, Canis lupus familiaris. The conditions noted are these: in vivo. The method in brief: as §1
The nature of data set [9]: Apparent permeability across apical to basolateral side over basolateral to apical side in pig LLC-PK1 cells at 1 uM measured after 120 mins. In kind it is ADME, cell-based, Sus scrofa.
A short description of data set [10]: Metabolic stability in rat liver microsomes assessed as compound metabolized at 5 uM measured after 15 mins. The data set is classed as ADME. Particulars: read-out: Drug metabolism. The procedure, abridged:
(§2)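 Human or rat liver microsomes incubated with compound at 5 μM for 15 min; read-out is % of parent metabolized; means of at least two experiments.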

Data set [11] is described as follows: Metabolic stability in human liver microsomes assessed as compound metabolized at 5 uM measured after 15 mins. In kind it is ADME. Particulars: read-out: Drug metabolism. The method in brief: as §2
Data set [12] in a line: Dissociation constant, pKa of the compound. The data set is classed as physicochemical.
Data set [13] is described as follows: Elimination half life in Sprague-Dawley rat at […], iv or 10 mg/kg, po. In kind it is ADME, organism-based. Particulars: in vivo, read-out: beta t1/2 (converted).
A short description of data set [14]: Clearance in Beagle dog at 1 mg/kg, iv or 5 mg/kg, po. In kind it is ADME, organism-based, Canis lupus familiaris. Particulars: in vivo. The procedure, abridged: as §1
Data set [15] is described as follows: Oral bioavailability in Sprague-Dawley rat at 10 mg/kg. In kind it is ADME, organism-based. The conditions noted are these: in vivo.
The nature of data set [16]: Tmax in Sprague-Dawley rat at […], iv or 10 mg/kg, po. In kind it is ADME, organism-based. Particulars: in vivo.
A short description of data set [17]: Cmax in Sprague-Dawley rat at […], iv or 10 mg/kg, po. Particulars: in vivo. The data set is classed as ADME, organism-based.
The nature of data set [18]: AUC (0 to infinity) in Sprague-Dawley rat at […], iv or 10 mg/kg, po. In kind it is ADME, organism-based. Particulars: in vivo.

As to `FC(F)(F)c1c(N2CCC(c3ccccc3)CC2)ccn2c(CC3CC3)nnc12`, in data set [1], the lipophilicity (logP) came out at 4.4. This compound came in with a clearance in [2] of 31 to 37 mL/min/kg. The AUC(0-inf) in data set [3] lay within 531 to 957 ng·h/mL. Further, in [4], the Kp at 1 h was determined as 1.4. In addition, the bioavailability in [5] was 18 to 33%. Besides, in [6], the half-life lay in the range of 66 to 108 min. Besides, in data set [7], the Tmax turned out to be 30 min. In data set [8], this compound came in with a Cmax of 218 to 472 ng/mL. The apparent permeability (Papp) at 2 h, 1 µM in [9] came to 12 ×10⁻⁶ cm/s. The metabolised at […], 5 µM in data set [10] was 25%.
Consider `Fc1ccc([C@H]2CC[C@@H](NCc3ccn4c(CC5CC5)nnc4c3C(F)(F)F)CC2)c(F)c1`, for which the figures for the metabolised at […], 5 µM in data set [11] and in data set [10] were 81% and 84%, respectively.
The corresponding values for `CC1(c2ccccc2)CCCN(Cc2ccn3c(CC4CC4)nnc3c2C(F)(F)F)C1` (centres undefined) are 97% and 99%.
The like results for `Fc1cccc(F)c1C1CCN(Cc2ccn3c(CC4CC4)nnc3c2C(F)(F)F)CC1` were, in that order, 5% and 75%.
The corresponding values for `Fc1ccccc1C1CCN(Cc2ccn3c(CC4CC4)nnc3c2C(F)(F)F)CC1` are 8% and 85%.
As to `FC(F)(F)c1c(CN2CCC(F)(c3ccccc3)CC2)ccn2c(CC3CC3)nnc12`, the figures for the metabolised at […], 5 µM in data set [11] and in data set [10] were 24% and 78%, respectively.
As for `Fc1ccc(N2CCN(Cc3ccn4c(CC5CC5)nnc4c3C(F)(F)F)CC2)c(F)c1`, the pKa in [12] came out at 5. Besides, the values for the half-life in data set [13] and in data set [6] were 180 min and 420 to 540 min, respectively. In addition, the figures for the clearance in data set [14] and in [2] were 4 to 6 mL/min/kg and 16 mL/min/kg, respectively. Besides, the logP in [1] amounted to 4.2. The AUC(0-inf) in data set [3] was 3960 to 9860 ng·h/mL; in [18], 11300 ng·h/mL. Moreover, the bioavailability was 100% in data set [15] and 18 to 44% in [5]. For the same compound, the Tmax in [16] was found to be 300 min; in [7], 30 min. The Kp at 1 h in data set [4] stood at 2.1. Moreover, the metabolised at […], 5 µM in [11] came out at 7%; in data set [10], 29%. The Cmax in data set [8] is 459 to 1400 ng/mL; in data set [17], 980 ng/mL. For the same compound, the Papp at 2 h, 1 µM in [9] worked out at 22 ×10⁻⁶ cm/s.
Take `COC1(c2ccccc2)CCN(Cc2ccn3c(CC4CC4)nnc3c2C(F)(F)F)CC1`: the metabolised at […], 5 µM in [11] came to 69%; in [10], 98%.
The like results for `Fc1ccc(COC2CCN(Cc3ccn4c(CC5CC5)nnc4c3C(F)(F)F)CC2)c(F)c1` were, in that order, 67% and 96%.
The like results for `FC(F)(F)c1c(CN2CCCC(c3ccccc3)C2)ccn2c(CC3CC3)nnc12` (centres undefined) were, in that order, 51% and 98%.
Turning to `Fc1ccc(C2CCN(Cc3ccn4c(CC5CC5)nnc4c3C(F)(F)F)CC2)c(F)c1`, the results for the metabolised at […], 5 µM in [11] and in [10] were 6% and 9%, respectively.
The like results for `Fc1ccc([C@H]2CC[C@H](NCc3ccn4c(CC5CC5)nnc4c3C(F)(F)F)CC2)c(F)c1` were, in that order, 33% and 34%.
The like results for `FC(F)(F)c1c(CN2CCC(c3ccccc3Cl)CC2)ccn2c(CC3CC3)nnc12` were, in that order, 13% and 90%.
Consider `FC(F)(F)c1c(CN2CCC(c3ccccc3)(C(F)(F)F)CC2)ccn2c(CC3CC3)nnc12`, for which the metabolised at […], 5 µM stood at 35% in data set [11] and 98% in data set [10].
On to `FC(F)(F)c1c(CN2CCN(c3ccc(Cl)cc3Cl)CC2)ccn2c(CC3CC3)nnc12`, for which the results for the metabolised at […], 5 µM in data set [11] and in data set [10] were 1% and 9%, respectively.
The corresponding values for `Fc1ccc(OC2CCN(Cc3ccn4c(CC5CC5)nnc4c3C(F)(F)F)CC2)c(F)c1` are 25% and 57%.
The like results for `Fc1cccc(F)c1N1CCN(Cc2ccn3c(CC4CC4)nnc3c2C(F)(F)F)CC1` were, in that order, 55% and 99%.
The corresponding values for `Fc1ccc(N2CCCN(Cc3ccn4c(CC5CC5)nnc4c3C(F)(F)F)CC2)c(F)c1` are 91% and 99%.
`CCCCn1ccc(N2CCC(c3ccccc3)CC2)c(Cl)c1=O` [JNJ-40411813] gave a pKa in data set [12] of less than 2. Further, the lipophilicity (logP) in data set [1] worked out at 4.6. Also, the Tmax in [16] and in data set [7] was 30 min each time. In addition, the Kp at 1 h in [4] came to 1. In addition, in data set [5], the bioavailability turned out to be 20%. The metabolised at […], 5 µM was determined as 23% in data set [11] and 53% in [10]. This compound also had a Cmax in data set [8] of 373 ng/mL.
